# Data taken from PubChem BioAssay.
# The source made the active and inactive calls.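 The calls were made as follows, unless noted: active = a full or partial loss of lipid-probe fluorescence in the fish gall bladder, intestine or both, judged by eye; inactive = no fluorescence loss, or compound toxic to the fish.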
# What was measured:
# [1] = inhibitors of TNFa-induced NFkB p65 translocation, primary screen, imaging, HUVEC, MLSMR starter and 10KST1 sets (AID 438;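 active = inhibition above 20% together with a positive visual image hit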;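 also: compound added about 3h40 before a 20 min TNFalpha stimulation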;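 as to inhibition: signal is the nuclear over cytoplasmic p65 intensity ratio per well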); conditions: HUVEC TNFa-induced p65 nuclear translocation; cell count: measured here: nuclei count (cytotoxicity indicator), at 2.08 µM; inhibition: at 2 µM, stronger effect = higher value, 0% TNFa-plus-vehicle, 100% no-TNFa wells
# [2] = endothelial E-selectin expression blockers – imaging, HUVEC, immunofluorescence, MLSMR starter and 10KST1 sets, primary screen (AID 487;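 active = visually confirmed hit in the image check and inhibition above 20%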;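 as to inhibition: signal is fraction of cell area covered by stained E-selectin grains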;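 as to nuclei count: 100% = median nuclei count of all wells on the same plate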); conditions: HUVEC TNFalpha-induced E-selectin immunofluorescence imaging, at 2 µM; inhibition: stronger effect = higher value; nuclei count: measured here: cell number, toxicity
# [3] = Primary imaging screen for DUSP6 inhibitors that restore phospho-Erk in transfected HeLa cells, chemical complementation (AID 609;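 active = compounds giving at least 50% inhibition in the cell-based MKP-3 phosphatase rescue imaging test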;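 as to inhibition: phospho-Erk level distribution per well compared with pooled transfected vehicle control wells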); conditions: HeLa MKP-3 transfected, phospho-Erk imaging KS statistic, at 10 µM, cells stimulated with TPA for 15 min
# [4] = molecular target: Dual specificity protein phosphatase 6 (Homo sapiens) (UniProt Q16828); assay: as above; conditions: HeLa MKP-3 transfected, phospho-Erk imaging KS statistic; at 10 µM; stronger effect = higher value; cells stimulated with TPA for 15 min
# [5] = molecular target: Voltage-gated potassium channel subunit beta-2 (Rattus norvegicus) (UniProt P62483); assay: inhibitors of rat Kvbeta2 reductase activity – biochemical, NADPH fluorescence, primary screen (AID 622;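 active = fluorescence slope higher than the sample average by over 3 SD, cut at about -0.22 in these data, passing the limit was not always enough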;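 also: slope of raw intensity against log time taken from 70 to 1610 s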); conditions: recombinant KvBeta, 4-cyanobenzaldehyde reduction, at 10 µM, stronger effect = higher value
# [6] = molecular target: Voltage-gated potassium channel subunit beta-2 (Rattus norvegicus) (UniProt P62483); assay: enhancers of rat Kvbeta2 NADPH turnover – biochemical, NADPH fluorescence, primary screen (AID 623;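 active = NADPH fluorescence slope more negative than the mean of all samples by about 3 SD, 99.7% confidence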;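 also: fluorescence intensity change per second fitted from 20 to 320 s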); conditions: Recombinant KvBeta, NADPH fluorescence decrease slope, 10 min; at 10 µM; stronger effect = lower value
# [7] = molecular target: Alpha-2C adrenergic receptor (Homo sapiens) (UniProt P18825); assay: compounds altering alpha2C-coupled GIRK flux – cell-based, HEK293 alpha2C/GIRK1/2, thallium flux, primary screen (AID 624;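 active = fluorescence slope after compound addition differing from the mean of all screened samples at 99.7% confidence, in either direction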;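 also: slope of fluorescence ratio to pre-addition baseline per second over 15 to 24 s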); conditions: thallium flux BTC fluorescence, at 10 µM, actives lie on both sides
# [8] = inhibitors of larval lipid processing in zebrafish, primary screen, whole organism, PED6 fluorescence, gall bladder and intestine (AID 686); conditions: Zebrafish larvae PED6 lipid processing, fluorescence scoring; screened at 20 µM (by protocol);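 also: larvae 5 to 7 days old with five fish per well; signal comes from phospholipase A2 cleavage of quenched PED6 carried via bile; overnight exposure to compound and PED6 before scoring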
# How it was run: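 Doses: 20 µM single dose. Test system: live zebrafish larvae aged 5-7 days, whole organism. Quantity: five larvae per well. Measured by: By-eye fluorescence microscopy. Reagent: ingested quenched lipid PED6 at 100 nM. Read-out: visual per-well fluorescence inhibition score. Times: overnight exposure of larvae to compound plus PED6.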
# [9] = loss of swimming-algae plug formation – whole organism, Chlamydomonas reinhardtii, WT vs cilia-less mutant, absorbance, 96-well, primary screen (AID 463189;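 active = inhibition at or above 50% relative to wild type and mutant plate controls; inactive = inhibition below 50%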;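 also: 0% = wild type cc124 cells in DMSO and 100% = ciliumless bld1 mutant cells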); conditions: Chlamydomonas reinhardtii gravitaxis, OD600 absorbance, 2 days; at 10 µM; stronger effect = higher value
# [10] = measured here: cell density z-score
# [11] = measured here: nuclear c-Myc green intensity z-score
# [12] = measured here: nuclear pErk red intensity z-score, stronger effect = higher value
# Chain of Dual specificity protein phosphatase 6 (Homo sapiens) (Q16828 whole entry, looked up): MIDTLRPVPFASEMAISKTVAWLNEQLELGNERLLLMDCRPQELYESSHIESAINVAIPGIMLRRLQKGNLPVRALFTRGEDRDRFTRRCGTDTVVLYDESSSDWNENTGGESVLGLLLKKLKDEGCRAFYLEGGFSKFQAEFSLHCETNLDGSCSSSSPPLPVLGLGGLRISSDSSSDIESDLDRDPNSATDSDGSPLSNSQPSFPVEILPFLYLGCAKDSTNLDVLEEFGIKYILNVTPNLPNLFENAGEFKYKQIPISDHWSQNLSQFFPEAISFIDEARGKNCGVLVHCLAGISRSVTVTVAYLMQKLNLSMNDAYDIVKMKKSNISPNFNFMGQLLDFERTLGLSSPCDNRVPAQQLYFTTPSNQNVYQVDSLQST
# Chain of Voltage-gated potassium channel subunit beta-2 (Rattus norvegicus) (P62483 whole entry, looked up): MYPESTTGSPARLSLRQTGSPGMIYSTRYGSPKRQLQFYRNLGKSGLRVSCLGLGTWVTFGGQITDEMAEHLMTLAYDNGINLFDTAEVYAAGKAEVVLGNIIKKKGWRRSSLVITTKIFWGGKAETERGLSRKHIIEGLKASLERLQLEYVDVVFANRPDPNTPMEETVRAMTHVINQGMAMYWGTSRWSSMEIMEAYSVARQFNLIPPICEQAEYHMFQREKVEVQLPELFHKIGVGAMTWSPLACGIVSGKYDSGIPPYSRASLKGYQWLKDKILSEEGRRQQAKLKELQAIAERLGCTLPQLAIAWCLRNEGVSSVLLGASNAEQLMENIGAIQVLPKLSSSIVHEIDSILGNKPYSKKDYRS
# Chain of Alpha-2C adrenergic receptor (Homo sapiens) (P18825 whole entry, looked up): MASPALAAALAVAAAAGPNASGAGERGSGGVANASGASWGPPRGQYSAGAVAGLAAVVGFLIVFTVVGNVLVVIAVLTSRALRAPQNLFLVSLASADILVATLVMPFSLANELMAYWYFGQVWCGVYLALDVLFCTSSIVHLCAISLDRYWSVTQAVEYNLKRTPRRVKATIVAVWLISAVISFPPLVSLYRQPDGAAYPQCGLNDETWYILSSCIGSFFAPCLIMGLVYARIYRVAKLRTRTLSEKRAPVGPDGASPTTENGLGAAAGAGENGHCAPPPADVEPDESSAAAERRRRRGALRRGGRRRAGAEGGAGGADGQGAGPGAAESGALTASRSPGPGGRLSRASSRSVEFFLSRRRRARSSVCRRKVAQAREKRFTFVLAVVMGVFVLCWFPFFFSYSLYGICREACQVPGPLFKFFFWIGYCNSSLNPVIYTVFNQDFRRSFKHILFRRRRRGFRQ
structure (smiles),measurement,setting,value
c1coc(-c2nc3nc4ccccc4nc3n2-c2ccc3c(c2)OCCO3)c1,cell count,[1],365
same,inhibition,[1],-1.4% (inactive)
same,inhibition,[2],-29.5% (inactive)
same,nuclei count,[2],152%
same,z-score,[3]; [10],0.934
same,z-score,[3]; [11],0.669
same,z-score,[3]; [12],-1.25
same,inhibition,[4],11.4% (inactive)
same,fluorescence slope,[5],-0.363 (inactive)
same,NADPH fluorescence slope,[6],-0.000166 (inactive)
same,slope,[7],0.00503 (inactive)
same,outcome,[8],inactive
same,inhibition,[9],12.2% (inactive)
O=c1/c(=C\c2cccn2-c2ccccc2)sc2nc3ccccc3n12,cell count,[1],640
same,inhibition,[1],-5.8% (inactive)
same,inhibition,[2],-42.1% (inactive)
same,nuclei count,[2],99.1%
same,z-score,[3]; [10],-0.282
same,z-score,[3]; [11],0.665
same,z-score,[3]; [12],0.128
same,inhibition,[4],3.56% (inactive)
same,fluorescence slope,[5],-0.181 (inactive)
same,NADPH fluorescence slope,[6],8.6e-06 (inactive)
same,slope,[7],0.00666 (inactive)
same,outcome,[8],inactive
same,inhibition,[9],9.26% (inactive)
CN(C)c1oc(-c2cccs2)nc1C#N,cell count,[1],443
same,inhibition,[1],-7.1% (inactive)
same,inhibition,[2],-173% (inactive)
same,nuclei count,[2],157%
same,z-score,[3]; [10],1.44
same,z-score,[3]; [11],1.03
same,z-score,[3]; [12],-0.732
same,inhibition,[4],6.04% (inactive)
same,fluorescence slope,[5],-0.052 (inactive)
same,NADPH fluorescence slope,[6],-1.6e-06 (inactive)
same,slope,[7],0.00583 (inactive)
same,outcome,[8],inactive
same,inhibition,[9],4.07% (inactive)
CCN(CC)CCN1C(=O)C(=O)/C(=C(/O)c2ccc(Cl)cc2)C1c1ccncc1 (stereo unspecified),cell count,[1],358
same,inhibition,[1],3.7% (inactive)
same,inhibition,[2],-38.6% (inactive)
same,nuclei count,[2],64.8%
same,z-score,[3]; [10],-0.384
same,z-score,[3]; [11],0.846
same,z-score,[3]; [12],-1.58
same,inhibition,[4],26.6% (inactive)
same,fluorescence slope,[5],-0.357 (inactive)
same,NADPH fluorescence slope,[6],-2e-05 (inactive)
same,slope,[7],0.00633 (inactive)
same,outcome,[8],inactive
same,inhibition,[9],21.1% (inactive)
COC(=O)c1ccc(C2C(C(=O)c3cc4ccccc4o3)=C(O)C(=O)N2CCCN(C)C)cc1 (stereo unspecified),cell count,[1],423
same,inhibition,[1],-8.1% (inactive)
same,inhibition,[2],-11.6% (inactive)
same,nuclei count,[2],167%
same,z-score,[3]; [10],0.389
same,z-score,[3]; [11],1.47
same,z-score,[3]; [12],0.581
same,inhibition,[4],-6.48% (inactive)
same,fluorescence slope,[5],-0.405 (inactive)
same,NADPH fluorescence slope,[6],-7.3e-05 (inactive)
same,slope,[7],0.00626 (inactive)
same,outcome,[8],inactive
same,inhibition,[9],-1.14% (inactive)
N#CC1=C(N)C(C#N)(C#N)[C@H](c2ccncc2)[C@H]2CN(C(=O)OCc3ccccc3)CC=C12,cell count,[1],555
same,inhibition,[1],-9.5% (inactive)
same,inhibition,[2],-136% (inactive)
same,nuclei count,[2],192%
same,z-score,[3]; [10],-0.56
same,z-score,[3]; [11],-0.0237
same,z-score,[3]; [12],-0.0209
same,inhibition,[4],20.3% (inactive)
same,fluorescence slope,[5],-0.271 (inactive)
same,NADPH fluorescence slope,[6],-4.4e-06 (inactive)
same,slope,[7],0.00576 (inactive)
same,outcome,[8],inactive
same,inhibition,[9],7.4% (inactive)
Cc1nnc(SCc2nc3ccccc3[nH]2)s1,cell count,[1],417
same,inhibition,[1],-9.9% (inactive)
same,inhibition,[2],-178% (inactive)
same,nuclei count,[2],172%
same,z-score,[3]; [10],1.08
same,z-score,[3]; [11],-0.712
same,z-score,[3]; [12],-0.186
same,inhibition,[4],-5.89% (inactive)
same,fluorescence slope,[5],-0.368 (inactive)
same,NADPH fluorescence slope,[6],-5.3e-05 (inactive)
same,slope,[7],0.00478 (inactive)
same,outcome,[8],inactive
same,inhibition,[9],9.63% (inactive)
